The source of these data is ChEMBL document CHEMBL1800061 (J Med Chem, 2010).

The source made the active and inactive calls. The calls are words filed in the database; no cut-off is given here. A value given as a limit tells only on which side of the number the result lay.

A word on the inhibition: it is the percentage by which the read-out fell short of the control. The term GI50 denotes the concentration at which growth is held to half of that of the control. For orientation: IC50 means the midpoint of a concentration-inhibition curve. For orientation: Cmax means the peak of the concentration-time curve. By AUC(0-t) is commonly meant exposure summed from dosing to a finite time, without extrapolation to infinity.

For data set [1], the system named is Mus musculus. The data set is described as follows: Inhibition of cyclin-dependent kinase substrate […] phosphorylation in nude BALB/c mouse PBMC at 50 mg/kg, po measured after 6 hrs by immunostaining and flow cytometric analysis. The data set is classed as functional, organism-based. Details: dose 50 mg/kg. The method, boiled down: (§1)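 Female nu/nu-BALB/c athymic nude mice (7 weeks old) given a single oral gavage dose in 28% PEG300/5% dimethylacetamide/10% HPB cyclodextrin in water. PBMC were isolated from cardiac blood after red-cell lysis, then fixed, permeabilized and stained with primary antibodies (1:100, 1 h, RT) and an Alexa Fluor 488 secondary (1:200, 1 h). Read-out was flow cytometry; n=4 (n=3 at 100 mg/kg).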

The target of data set [2] is Serine/threonine-protein kinase Chk2 (Homo sapiens) (UniProt O96017). Briefly: Inhibition of CHK2 assessed as residual enzyme activity at 10 uM.
Data set [3] concerns Mus musculus. Briefly: Inhibition of cyclin-dependent kinase substrate RB phosphorylation at Ser807/811 in HCT116 xenografted nude BALB/c mouse at 25 mg/kg/day, po measured after 14 days by immunostaining and […] relative to control. The conditions noted are these: in vivo, 336 h. Further details: route oral. In kind it is organism-based. The method, boiled down:
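HCT116 cells (5 × 10^6) were injected subcutaneously into the flank of female nu/nu-BALB/c nude mice. Mice were randomized at 100-200 mm3 and dosed daily by oral gavage for 14 days (vehicle 28% PEG300/5% dimethylacetamide/10% HPB cyclodextrin in water). Tumors were formalin-fixed and paraffin-embedded for Rb pSer807/811 or pThr821 immunohistochemistry (citrate pH 6.0 microwave retrieval), scoring >1000 cells per section. Student's t test.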
A general note: A flow cytometer gives signals particle by particle.

Data set [4] concerns HCT-116. Briefly: Cell cycle arrest in human HCT116 cells assessed as concomitant increase in cells at S phase at 1 to 10 umol/L after 24 hrs by propidium iodide staining based flow cytometric analysis. In kind it is functional. The method, boiled down:
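HCT116 cells (4×10^5) were allowed to adhere for 24 h, then exposed to 1 or 10 μmol/L compound from DMSO for 24 h. Cells were fixed in 70% ethanol at 4 °C and stained overnight with RNase and propidium iodide. DNA content was read by flow cytometry. Results are from three independent experiments, with unpaired t test against the DMSO control.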

Data set [5] deals with Insulin receptor-related protein (Homo sapiens, UniProt P14616). Briefly: Inhibition of IRR at 0.1 uM.
Data set [6] addresses Ribosomal protein S6 kinase alpha-1 (Homo sapiens) (UniProt Q15418). The data set is described as follows: Inhibition of RSK1 assessed as residual enzyme activity at 10 uM.
Data set [7] has as its target Casein kinase I isoform alpha (Homo sapiens, UniProt P48729). The data set is described as follows: Inhibition of CK1 assessed as residual enzyme activity at 10 uM.
Data set [8] has as its system HCT-116. Briefly: Antiproliferative activity against human HCT116 cells after 72 hrs by sulforhodamine B assay. To be noted: HCT-116, 72 h. The data set is classed as functional. In a few lines:
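Cell lines were grown in DMEM with 10% FCS and treated with increasing concentrations for 72 h. Growth was read by sulforhodamine B staining and GI50 was derived. Values are means of at least three replicates with SD.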
On the technique in general: In SRB staining, fixed cells bind dye roughly in proportion to their protein.

The target of data set [9] is G2/mitotic-specific cyclin-B1 (Homo sapiens) (UniProt P14635). The data set is described as follows: Inhibition of cyclin B in human HCT116 cells assessed as decrease in protein level at 1 umol/L after 24 hrs by immunoblotting analysis. In kind it is cell-based. The conditions noted are these: HCT-116. In a few lines:
(§2)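 HCT116 colon cancer cells were kept in DMEM with 10% FCS. Cells (8×10^5) were plated, dosed 24 h later, and exposed for 4 or 24 h. Whole-cell lysates were made in RIPA buffer with phosphatase and protease inhibitor cocktails and normalised by BCA protein assay. They were immunoblotted for phospho-sites, total proteins and cyclins.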
Background: Immunoblotting shows a protein as a band on a membrane.

Data set [10] deals with Cyclin-dependent kinase 9 (Homo sapiens) (UniProt P50750). Briefly: Inhibition of CDK9-mediated phosphorylation at Ser2 in C-terminal domain of RNA polymerase 2 in human HCT116 cells after 24 hrs by immunoblotting analysis. The data set is classed as cell-based. The conditions noted are these: HCT-116. The method, boiled down: as §2
For data set [11], the target named is Cyclin-dependent kinase 6 (Homo sapiens) (UniProt Q00534). Briefly: Inhibition of CDK6-mediated phosphorylation of RNA pol3 in human HCT116 cells after 4 hrs by immunoblotting analysis. The conditions noted are these: HCT-116. The data set is classed as cell-based. In a few lines: as §2
The target of data set [12] is Serine/threonine-protein kinase PLK1 (Homo sapiens) (UniProt P53350). The data set is described as follows: Inhibition of PLK1 assessed as residual enzyme activity at 10 uM.
Data set [13] addresses Cyclin-T1/Cyclin-dependent-like kinase 5 (Homo sapiens, UniProt O60563+Q00535). Briefly: Inhibition of CDK5/cyclinT assessed as amount of ATP released by luciferase activity based PKLight assay. The data set is classed as protein-complex assay.
Data set [14] deals with Calcium/calmodulin-dependent protein kinase kinase 2 (Homo sapiens, UniProt Q96RR4). The data set is described as follows: Inhibition of CAMKKbeta assessed as residual enzyme activity at 10 uM.
Data set [15] is described as follows: Cmax in mouse at 10 mg/kg, po. The conditions noted are these: in vivo. The data set is classed as ADME, organism-based. Details: dose 10 mg/kg, route oral. The method, boiled down:
(§3)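 Mice given 10 mg/kg by the ip, iv or oral route. Plasma levels were measured at 8 time points, with 3 animals per route for po and iv. Parameters came from a noncompartmental model. AUCINF was extrapolated to infinity, and bioavailability was calculated from AUCINF. The terminal slope used 3 points.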

The target in data set [16] is Cyclin-dependent kinase 4 (Homo sapiens) (UniProt P11802). Briefly: Inhibition of CDK4-mediated phosphorylation of RB protein in human HCT116 cells after 4 hrs by immunoblotting analysis. The data set is classed as cell-based. To be noted: HCT-116. In a few lines: as §2
The subject of data set [17] is Mus musculus. Briefly: Toxicity in nude BALB/c mouse assessed as adverse effect on weight at 25 mg/kg/day, po for 14 days. Further details: route oral. In kind it is organism-based. The conditions noted are these: in vivo, 336 h. In a few lines:
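Female nu/nu-BALB/c nude mice bearing subcutaneous HCT116 flank xenografts (5×10^6 cells), randomized when tumors reached 100–200 mm3. Dosed by oral gavage once daily for 14 days in PEG300/dimethylacetamide/HPB cyclodextrin vehicle. Body weight recorded daily; vehicle n=8, treated n=6.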

A short description of data set [18]: AUC (0 to last) in mouse at 10 mg/kg, iv. The data set is classed as ADME, organism-based. Further details: time 0 - last, dose 10 mg/kg, route intravenous. The conditions noted are these: plasma. The method, boiled down:
as §3

The target of data set [19] is Mitogen-activated protein kinase 15 (Homo sapiens, UniProt Q8TD08). Briefly: Inhibition of ERK8.
The target in data set [20] is Dual specificity tyrosine-phosphorylation-regulated kinase 3 (Homo sapiens) (UniProt O43781). The data set is described as follows: Inhibition of DYRK3 assessed as residual enzyme activity at 10 uM.
The subject of data set [21] is Mus musculus. The data set is described as follows: Inhibition of cyclin-dependent kinase substrate […] phosphorylation in nude BALB/c mouse PBMC at 75 to 100 mg/kg, po measured after 24 hrs by immunostaining and flow cytometric analysis. Further details: dose 75-100 mg/kg, route oral. In kind it is organism-based. The conditions noted are these: in vivo. The method, boiled down:
as §1

For data set [22], the target named is Serine/threonine-protein kinase PLK1 (Homo sapiens) (UniProt P53350). Briefly: Inhibition of okadaic acid-activated PLK1 assessed as residual enzyme activity at 10 uM.
The target in data set [23] is Mitogen-activated protein kinase 12 (Homo sapiens) (UniProt P53778). Briefly: Inhibition of p38-gamma MAPK assessed as residual enzyme activity at 10 uM.
Data set [24] has as its system Mus musculus. Briefly: Inhibition of cyclin-dependent kinase substrate […] phosphorylation at Ser2 in nude BALB/c mouse PBMC at 50 to 100 mg/kg, po measured after 6 hrs by immunostaining and flow cytometric analysis. The data set is classed as organism-based. Further details: dose 50-100 mg/kg, route oral. The conditions noted are these: in vivo. In a few lines:
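Seven-week-old female nu/nu-BALB/c nude mice got a single oral gavage (vehicle 28% PEG300/5% dimethylacetamide/10% HPB cyclodextrin in water). Blood was taken by cardiac puncture at 6 h or 24 h, red cells were lysed, and PBMC were fixed and permeabilized. Cells were stained with Rb, Rb pThr821, PolII or PolII pSer2 antibodies plus an Alexa488 secondary, then read by flow cytometry; n=4 (n=3 at 100 mg/kg).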

Sequence of Serine/threonine-protein kinase PLK1 (Homo sapiens) (P53350 whole entry): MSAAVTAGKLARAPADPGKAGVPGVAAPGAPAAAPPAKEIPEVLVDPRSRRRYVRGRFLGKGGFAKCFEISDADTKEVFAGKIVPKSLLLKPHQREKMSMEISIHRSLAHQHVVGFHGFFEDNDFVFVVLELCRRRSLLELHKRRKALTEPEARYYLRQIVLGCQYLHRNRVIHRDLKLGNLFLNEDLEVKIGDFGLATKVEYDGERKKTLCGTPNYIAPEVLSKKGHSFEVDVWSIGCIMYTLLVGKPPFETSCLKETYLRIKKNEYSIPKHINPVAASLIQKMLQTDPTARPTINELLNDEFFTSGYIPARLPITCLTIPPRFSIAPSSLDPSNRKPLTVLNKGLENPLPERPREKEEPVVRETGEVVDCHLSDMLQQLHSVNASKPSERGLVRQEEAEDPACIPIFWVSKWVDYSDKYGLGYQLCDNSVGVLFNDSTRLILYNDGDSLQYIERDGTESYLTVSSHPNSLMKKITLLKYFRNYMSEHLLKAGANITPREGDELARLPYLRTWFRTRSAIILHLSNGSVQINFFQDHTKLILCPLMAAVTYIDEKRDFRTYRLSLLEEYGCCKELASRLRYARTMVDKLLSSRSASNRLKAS
Sequence of Calcium/calmodulin-dependent protein kinase kinase 2 (Q96RR4 2-588 limits assumed): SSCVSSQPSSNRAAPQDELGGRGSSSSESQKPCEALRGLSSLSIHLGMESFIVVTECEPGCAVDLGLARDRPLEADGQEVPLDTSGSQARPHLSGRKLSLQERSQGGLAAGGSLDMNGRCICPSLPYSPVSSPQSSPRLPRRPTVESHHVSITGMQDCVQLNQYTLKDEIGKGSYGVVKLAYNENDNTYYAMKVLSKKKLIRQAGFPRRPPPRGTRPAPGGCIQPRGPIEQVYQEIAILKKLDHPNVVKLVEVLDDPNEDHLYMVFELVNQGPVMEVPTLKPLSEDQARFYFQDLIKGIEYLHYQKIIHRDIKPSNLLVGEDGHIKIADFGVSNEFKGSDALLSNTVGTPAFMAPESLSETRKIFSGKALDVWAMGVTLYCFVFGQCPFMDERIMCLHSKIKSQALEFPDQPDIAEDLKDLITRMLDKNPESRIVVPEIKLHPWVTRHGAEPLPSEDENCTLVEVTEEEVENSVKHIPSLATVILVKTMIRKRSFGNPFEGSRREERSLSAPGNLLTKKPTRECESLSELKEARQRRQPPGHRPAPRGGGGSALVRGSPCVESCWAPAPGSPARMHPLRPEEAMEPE
Sequence of Cyclin-dependent kinase 9 (Homo sapiens) (P50750 whole entry, the tested form may be a part): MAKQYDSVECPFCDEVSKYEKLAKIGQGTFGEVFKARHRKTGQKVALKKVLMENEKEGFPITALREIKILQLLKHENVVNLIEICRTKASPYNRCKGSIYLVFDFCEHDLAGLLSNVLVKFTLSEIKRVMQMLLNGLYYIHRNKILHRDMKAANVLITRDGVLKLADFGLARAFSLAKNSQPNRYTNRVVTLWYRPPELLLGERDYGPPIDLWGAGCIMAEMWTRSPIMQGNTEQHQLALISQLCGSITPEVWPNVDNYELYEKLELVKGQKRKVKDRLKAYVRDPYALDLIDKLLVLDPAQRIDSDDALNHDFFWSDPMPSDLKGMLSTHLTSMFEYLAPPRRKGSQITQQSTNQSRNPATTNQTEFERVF
Sequence of Insulin receptor-related protein (P14616 27-742 limits assumed): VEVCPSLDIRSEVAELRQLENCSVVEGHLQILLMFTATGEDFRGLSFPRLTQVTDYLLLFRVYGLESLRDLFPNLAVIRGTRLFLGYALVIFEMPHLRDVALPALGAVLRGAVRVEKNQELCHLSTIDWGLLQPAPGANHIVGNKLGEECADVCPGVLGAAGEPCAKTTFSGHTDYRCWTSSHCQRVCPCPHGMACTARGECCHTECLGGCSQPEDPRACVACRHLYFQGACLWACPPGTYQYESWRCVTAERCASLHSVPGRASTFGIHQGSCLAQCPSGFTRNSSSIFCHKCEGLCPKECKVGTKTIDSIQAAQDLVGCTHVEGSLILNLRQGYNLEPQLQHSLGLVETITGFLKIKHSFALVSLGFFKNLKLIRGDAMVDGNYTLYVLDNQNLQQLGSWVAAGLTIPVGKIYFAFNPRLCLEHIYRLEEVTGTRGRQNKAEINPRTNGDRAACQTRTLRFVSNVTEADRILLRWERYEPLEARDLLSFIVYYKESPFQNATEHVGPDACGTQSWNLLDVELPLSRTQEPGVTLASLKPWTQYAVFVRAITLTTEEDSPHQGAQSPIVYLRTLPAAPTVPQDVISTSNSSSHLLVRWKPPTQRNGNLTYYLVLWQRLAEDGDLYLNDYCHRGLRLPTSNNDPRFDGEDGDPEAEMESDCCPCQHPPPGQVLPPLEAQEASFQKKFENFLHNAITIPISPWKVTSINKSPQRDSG
Sequence of Insulin receptor-related protein (P14616 747-1297 limits assumed): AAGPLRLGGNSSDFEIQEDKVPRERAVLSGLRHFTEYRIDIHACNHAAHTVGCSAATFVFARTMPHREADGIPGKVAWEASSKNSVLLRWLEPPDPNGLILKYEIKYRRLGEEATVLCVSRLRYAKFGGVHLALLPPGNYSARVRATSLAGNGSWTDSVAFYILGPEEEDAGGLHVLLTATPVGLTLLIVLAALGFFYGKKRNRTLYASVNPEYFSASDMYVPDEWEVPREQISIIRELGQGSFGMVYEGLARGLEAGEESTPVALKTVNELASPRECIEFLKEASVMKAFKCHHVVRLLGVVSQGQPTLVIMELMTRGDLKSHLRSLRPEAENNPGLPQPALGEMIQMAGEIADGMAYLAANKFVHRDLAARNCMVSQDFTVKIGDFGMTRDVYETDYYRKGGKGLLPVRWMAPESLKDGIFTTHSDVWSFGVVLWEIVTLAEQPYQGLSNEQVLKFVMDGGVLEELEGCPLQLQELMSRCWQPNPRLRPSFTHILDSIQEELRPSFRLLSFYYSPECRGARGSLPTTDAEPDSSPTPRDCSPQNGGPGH
Sequence of Serine/threonine-protein kinase Chk2 (Homo sapiens) (O96017 whole entry): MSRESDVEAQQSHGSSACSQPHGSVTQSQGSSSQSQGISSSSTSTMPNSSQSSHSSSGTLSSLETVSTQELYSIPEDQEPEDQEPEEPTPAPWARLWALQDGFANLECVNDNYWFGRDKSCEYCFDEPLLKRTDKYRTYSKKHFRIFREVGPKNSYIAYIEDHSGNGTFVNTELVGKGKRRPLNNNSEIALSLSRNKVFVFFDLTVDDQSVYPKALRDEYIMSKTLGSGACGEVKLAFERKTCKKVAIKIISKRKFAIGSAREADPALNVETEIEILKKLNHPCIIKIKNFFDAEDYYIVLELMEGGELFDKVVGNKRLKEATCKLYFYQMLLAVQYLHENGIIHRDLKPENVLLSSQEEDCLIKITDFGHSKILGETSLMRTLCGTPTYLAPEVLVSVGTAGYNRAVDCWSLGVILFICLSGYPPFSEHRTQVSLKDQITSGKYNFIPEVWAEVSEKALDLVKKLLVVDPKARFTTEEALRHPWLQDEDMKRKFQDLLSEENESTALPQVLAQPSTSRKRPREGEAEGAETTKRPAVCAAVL
Sequence of Mitogen-activated protein kinase 15 (Q8TD08 whole entry): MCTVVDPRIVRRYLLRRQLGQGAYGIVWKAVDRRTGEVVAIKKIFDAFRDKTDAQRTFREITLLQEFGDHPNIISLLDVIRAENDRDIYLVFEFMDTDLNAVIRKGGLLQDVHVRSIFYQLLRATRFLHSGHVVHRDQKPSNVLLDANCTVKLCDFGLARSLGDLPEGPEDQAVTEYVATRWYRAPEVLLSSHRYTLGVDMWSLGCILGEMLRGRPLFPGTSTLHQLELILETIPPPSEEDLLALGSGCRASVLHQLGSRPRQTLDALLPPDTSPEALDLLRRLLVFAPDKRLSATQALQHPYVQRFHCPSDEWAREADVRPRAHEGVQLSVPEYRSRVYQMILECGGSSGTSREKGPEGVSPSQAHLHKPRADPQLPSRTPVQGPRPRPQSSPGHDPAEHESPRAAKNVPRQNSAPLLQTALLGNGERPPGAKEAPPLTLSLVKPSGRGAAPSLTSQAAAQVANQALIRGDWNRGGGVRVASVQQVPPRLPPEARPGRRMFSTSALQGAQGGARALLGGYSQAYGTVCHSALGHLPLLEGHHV
Sequence of Mitogen-activated protein kinase 12 (Homo sapiens) (P53778 whole entry): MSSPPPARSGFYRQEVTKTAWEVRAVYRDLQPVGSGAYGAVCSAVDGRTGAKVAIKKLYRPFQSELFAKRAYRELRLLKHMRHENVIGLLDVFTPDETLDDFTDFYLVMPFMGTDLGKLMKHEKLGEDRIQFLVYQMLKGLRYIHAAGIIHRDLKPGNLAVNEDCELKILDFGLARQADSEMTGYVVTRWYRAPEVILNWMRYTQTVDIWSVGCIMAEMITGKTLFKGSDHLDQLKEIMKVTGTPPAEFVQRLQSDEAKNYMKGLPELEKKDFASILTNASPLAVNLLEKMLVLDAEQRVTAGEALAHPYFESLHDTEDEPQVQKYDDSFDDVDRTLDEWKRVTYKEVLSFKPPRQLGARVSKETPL
Sequence of Dual specificity tyrosine-phosphorylation-regulated kinase 3 (Homo sapiens) (O43781 whole entry): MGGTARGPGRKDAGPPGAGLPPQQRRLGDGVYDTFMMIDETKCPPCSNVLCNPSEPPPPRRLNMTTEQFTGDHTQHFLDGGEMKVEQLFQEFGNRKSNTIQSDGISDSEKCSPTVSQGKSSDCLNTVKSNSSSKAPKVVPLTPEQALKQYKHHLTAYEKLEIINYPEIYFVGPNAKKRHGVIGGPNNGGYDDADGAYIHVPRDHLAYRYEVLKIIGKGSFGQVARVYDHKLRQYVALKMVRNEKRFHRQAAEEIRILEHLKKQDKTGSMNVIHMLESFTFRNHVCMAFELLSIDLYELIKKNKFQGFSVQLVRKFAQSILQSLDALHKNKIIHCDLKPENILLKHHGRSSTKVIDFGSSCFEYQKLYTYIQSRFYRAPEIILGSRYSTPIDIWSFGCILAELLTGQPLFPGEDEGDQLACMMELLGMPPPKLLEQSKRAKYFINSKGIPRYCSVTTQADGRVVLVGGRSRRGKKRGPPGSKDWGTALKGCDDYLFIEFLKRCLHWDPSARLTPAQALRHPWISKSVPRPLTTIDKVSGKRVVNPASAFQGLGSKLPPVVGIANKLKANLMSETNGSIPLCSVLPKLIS

Consider `CC(C)c1cnn2c(NCc3ccccc3)cc(N[C@@H](CO)[C@H](O)CO)nc12`, for which the inhibition result (in the data set on Mus musculus [1]; in data set [11]; in data set [16]) was “inactive” each time. The Activity in data set [2] was 61%; in data set [6], 75%; in [7], 19%; in data set [12], 68%; in data set [14] it was 23%; with Mus musculus [17], “Non-toxic”. The Activity worked out at 88% in [20], 97% in [22] and 112% in [23]. For the same compound, the “inhibition (INH)” value in the data set with Mus musculus [3] was “Active”; in the data set on Mus musculus [21], “Not Active”; in the data set with Mus musculus [24], “Active”. The result with HCT-116 [4] was Active. In data set [5], the inhibition is below 50%. Also, in the data set with HCT-116 [8], it took 100 nM to inhibit growth by half (GI50). Also, the inhibition result in data set [9] and in [10] was “Active” throughout. Also, the IC50 came out at 30 nM in [13] and 330 nM in data set [19]. The same compound gave a Cmax in data set [15] of 9350 ng/mL. The exposure AUC(0-t) in [18] is 36200 ng·h/mL.
